Assay results from ChEMBL document CHEMBL4765347, “Radiomodulatory effect of a non-electrophilic NQO1 inducer identified in a screen of new 6, 8-diiodoquinazolin-4(3H)-ones carrying a sulfonamide moiety” (Eur J Med Chem, 2020).
The source made the active and inactive calls. No cut-off for these calls is given here.

Legend:
Nrf2 (Mus musculus) [1] = assay: Activation of Nrf2 in mouse Hepa1c1c7 cells assessed as increase in NQO1 activity at 0.625 uM using menadione as substrate incubated for 20 mins followed by substrate addition and measured after 30 mins by spectrophotometry relative to control; details: filed as activator, time 50.0 min
Nrf2 (Mus musculus) [2] = assay: Activation of Nrf2 in mouse Hepa1c1c7 cells assessed as increase in NQO1 activity at 10 uM using menadione as substrate incubated for 20 mins followed by substrate addition and measured after 30 mins by spectrophotometry relative to control; details: filed as activator, time 50.0 min
Nrf2 (Mus musculus) [3] = assay: Activation of Nrf2 in mouse Hepa1c1c7 cells assessed as increase in NQO1 activity at 5 uM using menadione as substrate incubated for 20 mins followed by substrate addition and measured after 30 mins by spectrophotometry relative to control; details: filed as activator, time 50.0 min
Mus musculus [4] = assay: Antioxidant activity against radiation-induced Swiss albino mouse assessed as decrease in MDA level in liver at 50 mg/kg, ip administered for 5 days and irradiated with gamma radiation after 1 hr of compound administration by ELISA relative to control; type: functional; parameters: scale not given: the % may be the effect or the level left; details: time 5 day
In short: (§1)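 Mice received 50 mg/kg/day i.p. in 10% DMSO for 5 days, plus whole-body 7 Gy 137Cs gamma (0.655 rad/s) 1 h after the last dose. On day 3, five mice per group were anesthetized with urethane. Livers were homogenized in ice-cold 0.1 M PBS pH 7.4. Nrf2 and NQO1 were measured by ELISA, lipid peroxidation as MDA, plus ROS generation. Data are mean ± S.E., one-way ANOVA with Bonferroni.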

Nrf2 (Mus musculus) [5] = assay: Activation of Nrf2 in mouse Hepa1c1c7 cells assessed as increase in NQO1 activity at 1.25 uM using menadione as substrate incubated for 20 mins followed by substrate addition and measured after 30 mins by spectrophotometry relative to control; details: filed as activator, time 50.0 min
[6] = Toxicity in non-irradiated Swiss albino mouse assessed as effect on MDA level at 50 mg/kg, ip administered for 5 days by ELISA; type: organism-based; details: in vivo, 120 h, time 5 day
In short: (§2)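 Non-irradiated mice were dosed 50 mg/kg/day i.p. (vehicle 10% DMSO) for 5 days and compared with vehicle controls. On day 3, five mice per group were anesthetized with urethane. Liver homogenates (ice-cold 0.1 M PBS pH 7.4, stored −80 °C) were assayed for Nrf2 and NQO1 by ELISA, for MDA as lipid peroxide marker, and for ROS. Data are mean ± S.E., n = 5, ANOVA with Bonferroni.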

Mus musculus [7] = assay: Effect on hematopoiesis in gamma-irradiated Swiss albino mouse assessed as increase in radiation-reduced HGB count at 50 mg/kg, ip administered for 5 days and irradiated with gamma radiation after 1 hr of compound administration by automated micro-analyzer; type: functional, organism-based; details: time 5.0 day
In short: (§3)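 Dosing was i.p. 50 mg/kg/day in 10% DMSO for 5 days, followed 1 h after the final injection by 7 Gy whole-body 137Cs gamma irradiation. Complete blood count with platelets (RBC, HGB, PLT, WBC) was done on an automated analyzer 3 days after irradiation. Data are mean ± S.E.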

Mus musculus [8] = assay: Antioxidant activity against radiation-induced Swiss albino mouse assessed as decrease in NQO1 level in liver at 50 mg/kg, ip administered for 5 days and irradiated with gamma radiation after 1 hr of compound administration by ELISA relative to control; type: functional; parameters: scale not given: the % may be the effect or the level left; details: time 5 day
In short: as §1

[9] = Toxicity in Swiss albino mouse assessed as effect on body weight at 50 mg/kg, ip administered for 5 days and observed for 30 days; type: organism-based; details: in vivo, 720 h, time 30 day
In short: (§4)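 Albino mice received the compound at 50 mg/kg/day i.p. daily for 5 days, with 10% DMSO i.p. daily as vehicle control; 80 mice were randomised into four groups. Body weight was recorded weekly and survival was checked daily over 30 days. Mice were housed at 25 ± 5 °C, 60 ± 5% humidity and 12 h light/dark, with food and water ad libitum.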

[10] = Toxicity in Swiss albino mouse assessed as survival rate at 50 mg/kg, ip administered for 5 days and observed for 30 days; type: organism-based; details: in vivo, 720 h, time 30 day
In short: as §4

Mus musculus [11] = assay: Antioxidant activity against radiation-induced Swiss albino mouse assessed as increase in Nrf2 level in liver at 50 mg/kg, ip administered for 5 days and irradiated with gamma radiation after 1 hr of compound administration by ELISA relative to control; type: functional; details: time 5 day
In short: as §1

[12] = Toxicity in non-irradiated Swiss albino mouse assessed as decrease in Nrf2 level at 50 mg/kg, ip administered for 5 days by ELISA; type: organism-based; details: in vivo, 120 h, time 5 day
In short: as §2

Nrf2 (Mus musculus) [13] = assay: Activation of Nrf2 in mouse Hepa1c1c7 cells assessed as increase in NQO1 activity at 2.5 uM using menadione as substrate incubated for 20 mins followed by substrate addition and measured after 30 mins by spectrophotometry relative to control; details: filed as activator, time 50.0 min
[14] = target: Nuclear factor erythroid 2-related factor 2 (Mus musculus) (UniProt Q60795); assay: Activation of Nrf2 in mouse Hepa1c1c7 cells assessed as increase in NQO1 activity at 40 uM using menadione as substrate incubated for 20 mins followed by substrate addition and measured after 30 mins by spectrophotometry relative to control; details: filed as activator, time 50.0 min
Sequence of Nuclear factor erythroid 2-related factor 2 (Mus musculus) (Q60795 whole entry, looked up): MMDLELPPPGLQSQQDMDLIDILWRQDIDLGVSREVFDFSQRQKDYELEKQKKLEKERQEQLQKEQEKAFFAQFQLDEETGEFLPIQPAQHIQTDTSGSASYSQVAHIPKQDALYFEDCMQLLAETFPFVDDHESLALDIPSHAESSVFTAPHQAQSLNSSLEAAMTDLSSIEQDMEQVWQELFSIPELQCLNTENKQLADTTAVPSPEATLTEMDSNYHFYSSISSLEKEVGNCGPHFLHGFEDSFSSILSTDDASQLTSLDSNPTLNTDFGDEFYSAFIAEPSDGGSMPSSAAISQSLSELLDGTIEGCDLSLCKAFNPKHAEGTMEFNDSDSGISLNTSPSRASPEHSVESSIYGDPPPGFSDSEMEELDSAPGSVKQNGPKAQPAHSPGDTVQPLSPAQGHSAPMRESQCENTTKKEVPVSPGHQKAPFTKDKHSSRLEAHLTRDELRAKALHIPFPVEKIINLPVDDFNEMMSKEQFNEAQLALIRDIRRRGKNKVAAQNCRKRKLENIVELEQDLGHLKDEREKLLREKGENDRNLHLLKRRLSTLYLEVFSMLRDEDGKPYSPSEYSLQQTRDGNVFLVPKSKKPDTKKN

Mus musculus [15] = assay: Effect on hematopoiesis in gamma-irradiated Swiss albino mouse assessed as increase in radiation-reduced RBC count at 50 mg/kg, ip administered for 5 days and irradiated with gamma radiation after 1 hr of compound administration by automated micro-analyzer; type: functional, organism-based; details: time 5.0 day
In short: as §3

Nrf2 (Mus musculus) [16] = assay: Activation of Nrf2 in mouse Hepa1c1c7 cells assessed as increase in NQO1 activity at 0.313 uM using menadione as substrate incubated for 20 mins followed by substrate addition and measured after 30 mins by spectrophotometry relative to control; details: filed as activator, time 50.0 min
Nrf2 (Mus musculus) [17] = assay: Activation of Nrf2 in mouse Hepa1c1c7 cells assessed as increase in NQO1 activity at 20 uM using menadione as substrate incubated for 20 mins followed by substrate addition and measured after 30 mins by spectrophotometry relative to control; details: filed as activator, time 50.0 min
[18] = Toxicity in non-irradiated Swiss albino mouse assessed as increase in ROS level at 50 mg/kg, ip administered for 5 days by ELISA; type: organism-based; details: in vivo, 120 h, time 5 day
In short: as §2

Nrf2 (Mus musculus) [19] = assay: Activation of Nrf2 in mouse Hepa1c1c7 cells assessed as increase in NQO1 activity using menadione as substrate incubated for 20 mins followed by substrate addition and measured after 30 mins by spectrophotometry; details: filed as activator, time 50.0 min
Mus musculus [20] = assay: Antioxidant activity against radiation-induced Swiss albino mouse assessed as decrease in ROS level in liver at 50 mg/kg, ip administered for 5 days and irradiated with gamma radiation after 1 hr of compound administration by ELISA relative to control; type: functional; parameters: scale not given: the % may be the effect or the level left; details: time 5 day
In short: as §1

[21] = Toxicity in non-irradiated Swiss albino mouse assessed as increase in NQO1 level at 50 mg/kg, ip administered for 5 days by ELISA; type: organism-based; details: in vivo, 120 h, time 5 day
In short: as §2

Mus musculus [22] = assay: Effect on hematopoiesis in gamma-irradiated Swiss albino mouse assessed as increase in radiation-reduced PLT count at 50 mg/kg, ip administered for 5 days and irradiated with gamma radiation after 1 hr of compound administration by automated micro-analyzer; type: functional, organism-based; details: time 5.0 day
In short: as §3

[23] = Toxicity in ip dosed Swiss albino mouse; type: organism-based; details: in vivo
[24] = Toxicity in Swiss albino mouse assessed as effect on liver weight at 50 mg/kg, ip administered for 5 days and observed for 5 days; type: organism-based; details: in vivo, 120 h, time 5 day

**Q.** For `COc1cc(NC(=O)CSc2nc3c(I)cc(I)cc3c(=O)n2-c2ccc(S(N)(=O)=O)cc2)cc(OC)c1OC`, which T/C (Nrf2 (Mus musculus) [1]) is on record?
**A.** The T/C was 1.08.

**Q.** And the T/C (Nrf2 (Mus musculus) [2])?
**A.** Its T/C is 1.43.

**Q.** What about the T/C (Nrf2 (Mus musculus) [3]) of the same compound?
**A.** Its T/C is 1.24.

**Q.** And the Activity (Mus musculus [4])?
**A.** Its Activity is 28%.

**Q.** What about the T/C (Nrf2 (Mus musculus) [5]) of the same compound?
**A.** The T/C was 1.1.

**Q.** What about the Activity [6] of the same compound?
**A.** Its Activity is “Non-Toxic”.

**Q.** What about the Activity (Mus musculus [7]) of the same compound?
**A.** Its Activity is “Active”.

**Q.** And the Activity (Mus musculus [8])?
**A.** Its Activity is 30%.

**Q.** What about the Activity [9] of the same compound?
**A.** Its Activity is “Non-Toxic”.

**Q.** What about the Activity [10] of the same compound?
**A.** Its Activity is “Non-Toxic”.

**Q.** And the Activity (Mus musculus [11])?
**A.** The Activity was 19%.

**Q.** What about the Activity [12] of the same compound?
**A.** Its Activity is “Non-Toxic”.

**Q.** What about the T/C (Nrf2 (Mus musculus) [13]) of the same compound?
**A.** The T/C was 1.16.

**Q.** And the T/C [14]?
**A.** Its T/C is 2.42.

**Q.** And the Activity (Mus musculus [15])?
**A.** Its Activity is “Active”.

**Q.** What about the T/C (Nrf2 (Mus musculus) [16]) of the same compound?
**A.** Its T/C is 1.02.

**Q.** And the T/C (Nrf2 (Mus musculus) [17])?
**A.** Its T/C is 1.98.

**Q.** And the Activity [18]?
**A.** Its Activity is “Non-Toxic”.

**Q.** And the Activity (Nrf2 (Mus musculus) [19])?
**A.** The Activity was “Dose-dependent effect”.

**Q.** What about the CD (Nrf2 (Mus musculus) [19]) of the same compound?
**A.** Its CD is 20 µM.

**Q.** And the Activity (Mus musculus [20])?
**A.** Its Activity is 23%.

**Q.** What about the Activity [21] of the same compound?
**A.** Its Activity is “Non-Toxic”.

**Q.** And the Activity (Mus musculus [22])?
**A.** Its Activity is “Active”.

**Q.** What about the LD50 [23] of the same compound?
**A.** The LD50 was 500 mg/kg.

**Q.** What about the Activity [24] of the same compound?
**A.** The Activity was “Non-Toxic”.
